Source: ChEMBL document CHEMBL1122219, “Synthesis and antiviral activity of water-soluble esters of acyclovir [9-[(2-hydroxyethoxy)methyl]guanine]” (1983)
Values after ≈ are worked out from the molar mass of the structure shown.

Columns and labels:
Assay type in all cases: functional
[1] = species: Oryctolagus cuniculus; assay: Minimum inhibitory concentration required to reduce virus induced cytopathogenicity in primary rabbit kidney cell cultures by 50% against HSV-2 (G)
How it was run: (§1)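 Primary rabbit kidney cell cultures infected with HSV-1 strains KOS, McIntyre or F, or HSV-2 strains Lyons, G or 196. Antiviral assays ran 3–4 days, with inhibition of virus-induced cytopathogenicity as the read-out. Cytotoxicity was checked as microscopically visible change in normal cell morphology, up to 400 µg/mL.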

[2] = species: Oryctolagus cuniculus; assay: Minimum inhibitory concentration required to reduce virus induced cytopathogenicity in primary rabbit kidney cell cultures by 50% against HSV-2 ([…]); how it was run: as §1
[3] = species: Oryctolagus cuniculus; assay: Minimum inhibitory concentration required to reduce virus induced cytopathogenicity in primary rabbit kidney cell cultures by 50% against Vaccinia virus
[4] = species: Oryctolagus cuniculus; assay: Minimum inhibitory concentration required to reduce virus induced cytopathogenicity in primary rabbit kidney cell cultures by 50% against Vesicular stomatitis virus
[5] = species: Oryctolagus cuniculus; assay: Minimum inhibitory concentration required to reduce virus induced cytopathogenicity in primary rabbit kidney cell cultures by 50% against HSV-1 ((KOS); how it was run: as §1
[6] = species: Oryctolagus cuniculus; assay: Minimum inhibitory concentration required to reduce virus induced cytopathogenicity in primary rabbit kidney cell cultures by 50% against HSV-1 (F); how it was run: as §1
[7] = species: Oryctolagus cuniculus; assay: Minimum inhibitory concentration required to reduce virus induced cytopathogenicity in primary rabbit kidney cell cultures by 50% against HSV-1 (McIntyre); how it was run: as §1
[8] = species: Oryctolagus cuniculus; assay: Minimum inhibitory concentration required to reduce virus induced cytopathogenicity in primary rabbit kidney cell cultures by 50% against HSV-2 (196); how it was run: as §1

Cl.NCC(=O)OCCOCn1cnc2c(O)nc(N)nc21
MIC [1]: 0.08 µg/mL
MIC [2]: 0.04 µg/mL
MIC [3]: 125 µg/mL
MIC [4]: > 400 µg/mL
MIC [5]: 0.1 µg/mL
MIC [6]: 0.1 µg/mL
MIC [7]: 0.1 µg/mL
MIC [8]: 0.07 µg/mL

O=c1[nH]c(=O)n([C@H]2C[C@H](O)[C@@H](CO)O2)cc1/C=C/Br [BRIVUDINE]
MIC [1]: 0.8 µg/mL (≈ 2.4 µM)
MIC [2]: 1 µg/mL (≈ 3 µM)
MIC [3]: 4 µg/mL (≈ 12 µM)
MIC [4]: > 400 µg/mL
MIC [5]: 0.01 µg/mL (≈ 0.03 µM)
MIC [6]: 0.01 µg/mL (≈ 0.03 µM)
MIC [7]: 0.01 µg/mL (≈ 0.03 µM)
MIC [8]: 4 µg/mL (≈ 12 µM)

Nc1nc2c(ncn2COCCO)c(=O)[nH]1 [ACYCLOVIR]
MIC [1]: 0.06 µg/mL (≈ 0.266 µM)
MIC [2]: 0.04 µg/mL (≈ 0.178 µM)
MIC [3]: 80 µg/mL (≈ 355 µM)
MIC [4]: > 400 µg/mL
MIC [5]: 0.08 µg/mL (≈ 0.355 µM)
MIC [6]: 0.09 µg/mL (≈ 0.4 µM)
MIC [7]: 0.1 µg/mL (≈ 0.444 µM)
MIC [8]: 0.06 µg/mL (≈ 0.266 µM)

Cl.NCCC(=O)OCCOCn1cnc2c(O)nc(N)nc21
MIC [1]: 0.15 µg/mL
MIC [2]: 0.1 µg/mL
MIC [3]: 100 µg/mL
MIC [4]: > 400 µg/mL
MIC [5]: 0.2 µg/mL
MIC [6]: 0.5 µg/mL
MIC [7]: 0.4 µg/mL
MIC [8]: 0.1 µg/mL

Nc1nc(O)c2ncn(COCCOC(=O)CCC(=O)[O-])c2n1.[Na+]
MIC [1]: 0.8 µg/mL
MIC [2]: 0.5 µg/mL
MIC [3]: > 400 µg/mL
MIC [4]: > 400 µg/mL
MIC [5]: 0.7 µg/mL
MIC [6]: 0.7 µg/mL
MIC [7]: 0.5 µg/mL
MIC [8]: 0.4 µg/mL

O=c1[nH]c(=O)n([C@H]2C[C@H](O)[C@@H](CO)O2)cc1I [IDOXURIDINE]
MIC [1]: 0.2 µg/mL (≈ 0.565 µM)
MIC [2]: 0.2 µg/mL (≈ 0.565 µM)
MIC [3]: 0.1 µg/mL (≈ 0.282 µM)
MIC [4]: > 400 µg/mL
MIC [5]: 0.15 µg/mL (≈ 0.424 µM)
MIC [6]: 0.15 µg/mL (≈ 0.424 µM)
MIC [7]: 0.2 µg/mL (≈ 0.565 µM)
MIC [8]: 0.4 µg/mL (≈ 1.13 µM)

[N-]=[N+]=NCC(=O)OCCOCn1cnc2c(O)nc(N)nc21
MIC [1]: 0.07 µg/mL (≈ 0.227 µM)
MIC [2]: 0.04 µg/mL (≈ 0.13 µM)
MIC [3]: 150 µg/mL (≈ 487 µM)
MIC [5]: 0.1 µg/mL (≈ 0.324 µM)
MIC [6]: 0.1 µg/mL (≈ 0.324 µM)
MIC [7]: 0.1 µg/mL (≈ 0.324 µM)
MIC [8]: 0.07 µg/mL (≈ 0.227 µM)

CC(N)C(=O)OCCOCn1cnc2c(O)nc(N)nc21.Cl (stereo not drawn)
MIC [1]: 0.2 µg/mL
MIC [2]: 0.07 µg/mL
MIC [3]: 70 µg/mL
MIC [4]: > 400 µg/mL
MIC [5]: 0.4 µg/mL
MIC [6]: 0.4 µg/mL
MIC [7]: 0.4 µg/mL
MIC [8]: 0.1 µg/mL
